# Data as given in ChEMBL document CHEMBL1275278, “Synthesis and pharmacological evaluation of clubbed isopropylthiazole derived triazolothiadiazoles, triazolothiadiazines and mannich bases as potential antimicrobial and antitubercular agents” (Eur J Med Chem, 2010).
# Key:
# Aspergillus niger = assay: Antifungal activity against Aspergillus niger ATCC 6275 after 24 hrs by broth microdilution method; assay type: functional; conditions: ATCC 6275, 24 h
# Escherichia coli = assay: Antibacterial activity against Escherichia coli ATCC 10536 after 24 hrs by broth microdilution method; assay type: functional; conditions: ATCC 10536, 24 h
# How it was run: (§1)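 Broth dilution in Mueller-Hinton broth. Tubes inoculated at 10⁵ cfu/mL and incubated 37 °C for 24 h. MIC taken as lowest concentration completely inhibiting growth. Media and media-plus-DMSO growth controls; ciprofloxacin and norfloxacin as reference standards.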
# Enterococcus faecalis = assay: Antibacterial activity against Streptococcus faecalis ATCC 14506 after 24 hrs by broth microdilution method; assay type: functional; conditions: ATCC 14506, 24 h; how it was run: as §1
# Staphylococcus aureus = assay: Antibacterial activity against Staphylococcus aureus ATCC 11632 after 24 hrs by broth microdilution method; assay type: functional; conditions: ATCC 11632, 24 h; how it was run: as §1
# Bacillus subtilis = assay: Antibacterial activity against Bacillus subtilis ATCC 60511 after 24 hrs by broth microdilution method; assay type: functional; conditions: ATCC 60511, 24 h; how it was run: as §1
# Candida tropicalis = assay: Antifungal activity against Candida tropicalis ATCC 1369 after 24 hrs by broth microdilution method; assay type: functional; conditions: ATCC 1369, 24 h
# Pseudomonas aeruginosa = assay: Antibacterial activity against Pseudomonas aeruginosa ATCC 10145 after 24 hrs by broth microdilution method; assay type: functional; conditions: ATCC 10145, 24 h; how it was run: as §1
# Klebsiella pneumoniae = assay: Antibacterial activity against Klebsiella pneumoniae ATCC 10031 after 24 hrs by broth microdilution method; assay type: functional; conditions: ATCC 10031, 24 h; how it was run: as §1
# Saccharomyces cerevisiae = assay: Antifungal activity against Saccharomyces cerevisiae ATCC 9763 after 24 hrs by broth microdilution method; assay type: functional; conditions: ATCC 9763, 24 h
# [1] = test system: Mycobacterium tuberculosis; assay: Antimycobacterial activity against Mycobacterium tuberculosis H37Rv after 21 days by broth dilution assay; assay type: functional; conditions: 504 h
# How it was run: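 Frozen culture in Middlebrook 7H9 broth with 10% albumin-dextrose-catalase and 0.2% glycerol, thawed and diluted in broth to 10⁵ cfu/mL. Compounds dissolved in DMSO, twofold diluted in broth; final DMSO 1.3%. Tubes inoculated, incubated at 37 °C. Growth compared visually against drug-free and drug- and inoculum-free controls and isoniazid. MIC = lowest concentration inhibiting ≥99% of the starting bacterial population.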
# [2] = Cytotoxicity against human A549 cells assessed as cell viability at 250 uM by MTT assay relative to control; assay type: cell-based; conditions: read-out: Activity
# How it was run: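 A549 lung adenocarcinoma cells grown with fetal bovine serum. Compounds held as 10 mM DMSO stocks at −20 °C and diluted in culture medium before treatment (50–250 µM). Viability read by MTT assay against untreated cells and DMSO vehicle control. Two experiments, each with triplicate readings.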
Compound,MIC (Aspergillus niger),MIC (Escherichia coli),MIC (Enterococcus faecalis),MIC (Staphylococcus aureus),MIC (Bacillus subtilis),MIC (Candida tropicalis),MIC (Pseudomonas aeruginosa),MIC (Klebsiella pneumoniae),MIC (Saccharomyces cerevisiae),MIC [1],viability at 250 µM [2]
CC(C)c1csc(-c2nnc3sc(S)nn23)n1,16 µg/mL,62.5 µg/mL,31.2 µg/mL,125 µg/mL,16 µg/mL,8 µg/mL,31.2 µg/mL,31.2 µg/mL,16 µg/mL,31.2 µg/mL,
Cc1nn2c(-c3nc(C(C)C)cs3)nnc2s1,31.2 µg/mL,125 µg/mL,31.2 µg/mL,62.5 µg/mL,31.2 µg/mL,31.2 µg/mL,62.5 µg/mL,16 µg/mL,62.5 µg/mL,31.2 µg/mL,
COc1cc(C2Nn3c(nnc3-c3nc(C(C)C)cs3)S2)cc(OC)c1OC (stereo not given),31.2 µg/mL,125 µg/mL,31.2 µg/mL,31.2 µg/mL,31.2 µg/mL,16 µg/mL,31.2 µg/mL,62.5 µg/mL,16 µg/mL,62.5 µg/mL,
CC(C)c1csc(-c2nnc3n2NC(c2ccc(O)cc2)S3)n1 (stereo not given),125 µg/mL,62.5 µg/mL,62.5 µg/mL,62.5 µg/mL,31.2 µg/mL,125 µg/mL,62.5 µg/mL,62.5 µg/mL,62.5 µg/mL,125 µg/mL,
CC(C)c1csc(-c2nnc3n2NC(c2ccc([N+](=O)[O-])cc2)S3)n1 (stereo not given),8 µg/mL,62.5 µg/mL,125 µg/mL,125 µg/mL,62.5 µg/mL,8 µg/mL,125 µg/mL,31.2 µg/mL,16 µg/mL,62.5 µg/mL,
CC(C)c1csc(-c2n[nH]c(=S)n2NC(=O)c2ccccc2)n1,16 µg/mL,31.2 µg/mL,31.2 µg/mL,16 µg/mL,31.2 µg/mL,31.2 µg/mL,16 µg/mL,125 µg/mL,62.5 µg/mL,16 µg/mL,
Cc1ccc(C(=O)Nn2c(-c3nc(C(C)C)cs3)n[nH]c2=S)cc1,62.5 µg/mL,62.5 µg/mL,125 µg/mL,62.5 µg/mL,62.5 µg/mL,125 µg/mL,125 µg/mL,62.5 µg/mL,62.5 µg/mL,31.2 µg/mL,
CC(C)c1csc(-c2n[nH]c(=S)n2NC(=O)c2ccc(O)cc2)n1,125 µg/mL,31.2 µg/mL,62.5 µg/mL,125 µg/mL,31.2 µg/mL,125 µg/mL,31.2 µg/mL,31.2 µg/mL,31.2 µg/mL,62.5 µg/mL,
COc1ccc(C(=O)Nn2c(-c3nc(C(C)C)cs3)n[nH]c2=S)cc1,16 µg/mL,8 µg/mL,125 µg/mL,62.5 µg/mL,62.5 µg/mL,8 µg/mL,8 µg/mL,16 µg/mL,4 µg/mL,16 µg/mL,50%
CC(C)c1csc(-c2nn(CN3CCN(C)CC3)c(=S)n2/N=C/c2ccccc2Cl)n1,62.5 µg/mL,125 µg/mL,31.2 µg/mL,16 µg/mL,125 µg/mL,125 µg/mL,31.2 µg/mL,16 µg/mL,125 µg/mL,31.2 µg/mL,
COc1ccc(/C=N/n2c(-c3nc(C(C)C)cs3)nn(CN3CCN(C)CC3)c2=S)cc1,31.2 µg/mL,31.2 µg/mL,16 µg/mL,31.2 µg/mL,8 µg/mL,31.2 µg/mL,16 µg/mL,31.2 µg/mL,16 µg/mL,16 µg/mL,
CC(C)c1csc(-c2nn(CN3CCOCC3)c(=S)n2/N=C/c2ccccc2Cl)n1,31.2 µg/mL,62.5 µg/mL,62.5 µg/mL,31.2 µg/mL,125 µg/mL,125 µg/mL,62.5 µg/mL,16 µg/mL,125 µg/mL,31.2 µg/mL,
COc1ccc(/C=N/n2c(-c3nc(C(C)C)cs3)nn(CN3CCOCC3)c2=S)cc1,16 µg/mL,125 µg/mL,62.5 µg/mL,125 µg/mL,125 µg/mL,31.2 µg/mL,16 µg/mL,31.2 µg/mL,62.5 µg/mL,,
CC(C)c1csc(-c2nn(CN3CCOCC3)c(=S)n2/N=C/c2ccc(N(C)C)cc2)n1,16 µg/mL,31.2 µg/mL,31.2 µg/mL,16 µg/mL,16 µg/mL,31.2 µg/mL,31.2 µg/mL,31.2 µg/mL,62.5 µg/mL,16 µg/mL,
COc1cc(/C=N/n2c(-c3nc(C(C)C)cs3)nn(CN3CCOCC3)c2=S)cc(OC)c1OC,62.5 µg/mL,125 µg/mL,62.5 µg/mL,125 µg/mL,62.5 µg/mL,62.5 µg/mL,62.5 µg/mL,16 µg/mL,125 µg/mL,31.2 µg/mL,
CC(C)c1csc(-c2nn(CN3CCN(C)CC3)c(=S)o2)n1,16 µg/mL,31.2 µg/mL,31.2 µg/mL,62.5 µg/mL,31.2 µg/mL,31.2 µg/mL,16 µg/mL,16 µg/mL,62.5 µg/mL,16 µg/mL,
CC(C)c1csc(-c2nn(CN3CCOCC3)c(=S)o2)n1,62.5 µg/mL,31.2 µg/mL,16 µg/mL,31.2 µg/mL,16 µg/mL,31.2 µg/mL,16 µg/mL,31.2 µg/mL,31.2 µg/mL,31.2 µg/mL,
CC(C)c1csc(-c2nnc3n2N=C(c2ccccc2)CS3)n1,62.5 µg/mL,125 µg/mL,125 µg/mL,125 µg/mL,62.5 µg/mL,125 µg/mL,62.5 µg/mL,125 µg/mL,62.5 µg/mL,125 µg/mL,
Cc1ccc(C2=Nn3c(nnc3-c3nc(C(C)C)cs3)SC2)cc1,31.2 µg/mL,8 µg/mL,31.2 µg/mL,16 µg/mL,31.2 µg/mL,31.2 µg/mL,8 µg/mL,8 µg/mL,62.5 µg/mL,16 µg/mL,
CC(C)c1csc(-c2nnc3n2N=C(c2ccc(O)cc2)CS3)n1,31.2 µg/mL,31.2 µg/mL,31.2 µg/mL,62.5 µg/mL,31.2 µg/mL,31.2 µg/mL,62.5 µg/mL,16 µg/mL,16 µg/mL,125 µg/mL,
CC(C)c1csc(-c2nnc3n2N=C(c2ccc(Cl)cc2)CS3)n1,31.2 µg/mL,125 µg/mL,8 µg/mL,125 µg/mL,8 µg/mL,62.5 µg/mL,16 µg/mL,16 µg/mL,16 µg/mL,16 µg/mL,
CC(C)c1csc(-c2nnc3n2N=C(c2ccc([N+](=O)[O-])cc2)CS3)n1,62.5 µg/mL,16 µg/mL,125 µg/mL,125 µg/mL,16 µg/mL,31.2 µg/mL,125 µg/mL,31.2 µg/mL,16 µg/mL,31.2 µg/mL,
CC(C)c1csc(-c2nnc3n2N=C(c2ccc(Br)cc2)CS3)n1,125 µg/mL,31.2 µg/mL,31.2 µg/mL,125 µg/mL,31.2 µg/mL,31.2 µg/mL,62.5 µg/mL,16 µg/mL,62.5 µg/mL,62.5 µg/mL,
CC(C)c1csc(-c2nnc3n2NC(c2ccccc2Cl)S3)n1 (stereo not given),31.2 µg/mL,62.5 µg/mL,31.2 µg/mL,31.2 µg/mL,125 µg/mL,16 µg/mL,62.5 µg/mL,31.2 µg/mL,125 µg/mL,62.5 µg/mL,
COc1ccc(C2Nn3c(nnc3-c3nc(C(C)C)cs3)S2)cc1 (stereo not given),125 µg/mL,125 µg/mL,16 µg/mL,31.2 µg/mL,62.5 µg/mL,125 µg/mL,62.5 µg/mL,250 µg/mL,62.5 µg/mL,,
CC(C)c1csc(-c2nnc3n2NC(c2ccc(N(C)C)cc2)S3)n1 (stereo not given),31.2 µg/mL,62.5 µg/mL,31.2 µg/mL,16 µg/mL,62.5 µg/mL,31.2 µg/mL,62.5 µg/mL,125 µg/mL,31.2 µg/mL,4 µg/mL,
O=C(O)c1cn(C2CC2)c2cc(N3CCNCC3)c(F)cc2c1=O [CIPROFLOXACIN],,≤ 1 µg/mL,≤ 5 µg/mL,≤ 5 µg/mL,≤ 1 µg/mL,,≤ 5 µg/mL,≤ 1 µg/mL,,,
OC(Cn1cncn1)(Cn1cncn1)c1ccc(F)cc1F [FLUCONAZOLE],≤ 1 µg/mL,,,,,≤ 1 µg/mL,,,≤ 1 µg/mL,,
NNC(=O)c1ccncc1 [ISONIAZID],,,,,,,,,,0.25 µg/mL,
CCn1cc(C(=O)O)c(=O)c2cc(F)c(N3CCNCC3)cc21 [NORFLOXACIN],,≤ 1 µg/mL,≤ 5 µg/mL,≤ 5 µg/mL,≤ 1 µg/mL,,≤ 5 µg/mL,≤ 1 µg/mL,,,
